Results on seven compounds are retold here after ChEMBL document CHEMBL3259574, “Environmentally benign synthesis and antimicrobial study of novel chalcogenophosphates” (Bioorg Med Chem Lett, 2014).

Molecules are shown by their SMILES.

The test system of data set [1] is Cicer arietinum. Kind of data set: Toxicity in gram seed germination assessed as seedling fresh weight. Conditions: in vivo. The format is organism-based.
The subject of the next data set is Candida albicans. The data set is described as follows: Antimicrobial activity against Candida albicans MTCC227 assessed as zone diameter at 100 ug/ml after 24 hrs incubation by agar diffusion as say cup method. Format: functional. To be noted: MTCC227, 24 h, read-out: DIZ. Summed up:
(§1)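 Agar cup diffusion on nutrient agar plates. Solidified plates were spread with 0.1% cell suspension (10^6 CFU/mL) of the test organism and held 15 min, then 6 mm wells were cut. Samples at 100 µg/mL in DMSO went into the wells, and plates were incubated 24 h at 30–35 °C. Inhibition zone diameter was measured in mm by digital vernier caliper. Triplicate parallel sets gave mean ± standard deviation, compared by ANOVA with Tukey test (P < 0.01).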
Background: Agar diffusion results depend on both activity and mobility in agar.

The subject of the next data set is Bacillus subtilis. The data set is described as follows: Antimicrobial activity against Bacillus subtilis MTCC121 assessed as zone diameter at 100 ug/ml after 24 hrs incubation by agar diffusion as say cup method. The format is functional. Conditions: MTCC121, 24 h, read-out: DIZ. The method in brief: as §1
Another data set deals with Pseudomonas aeruginosa. Kind of data set: Antimicrobial activity against Pseudomonas aeruginosa MTCC424 assessed as zone diameter at 100 ug/ml after 24 hrs incubation by agar diffusion as say cup method. Format: functional. Conditions: MTCC424, 24 h, read-out: DIZ. The method in brief: as §1
The subject of data set [2] is Pisum sativum. Kind of data set: Toxicity in pea seed germination assessed as seedling length. Format: organism-based. To be noted: lathyrus oleraceus, in vivo.
The subject of the next data set is Vigna mungo. The data set is described as follows: Toxicity in mung seed germination assessed as seedling fresh weight. The format is organism-based. To be noted: in vivo.
For the next data set, the system named is Staphylococcus aureus. Kind of data set: Antimicrobial activity against Staphylococcus aureus MTCC1430 assessed as zone diameter at 100 ug/ml after 24 hrs incubation by agar diffusion as say cup method. The format is functional. Conditions: MTCC1430, 24 h, read-out: DIZ. Summed up:
as §1

The next data set deals with Escherichia coli. Kind of data set: Antimicrobial activity against Escherichia coli MTCC1610 assessed as zone diameter at 100 ug/ml after 24 hrs incubation by agar diffusion as say cup method. Format: functional. Conditions: MTCC1610, 24 h, read-out: DIZ. The method in brief:
as §1

The test system of data set [3] is Pisum sativum. Kind of data set: Toxicity in pea seed germination assessed as seedling fresh weight. The format is organism-based. Conditions: lathyrus oleraceus, in vivo.
In data set [4] the test system is Cicer arietinum. Kind of data set: Toxicity in gram seed germination assessed as seedling length. Format: organism-based. To be noted: in vivo.

Turning to `CCOP(=O)(OCC)[Se]c1ccccc1`, the Activity result in the data set on Cicer arietinum [1], in the data set with Pisum sativum [2], in the data set on Vigna mungo, with Pisum sativum [3] and in the data set on Cicer arietinum [4] was “Non-toxic” throughout. In addition, the zone of inhibition at 100 µg/mL in the data set on Candida albicans was 34 mm; in the data set with Bacillus subtilis, 31.6 mm; in the data set on Pseudomonas aeruginosa, 32.1 mm; in the data set on Staphylococcus aureus it was 30.2 mm; in the data set on Escherichia coli it was 24.3 mm.
With `COP(=O)(OC)[Se]c1ccccc1`, the zone of inhibition at 100 µg/mL in the data set on Candida albicans is 28.3 mm; in the data set with Bacillus subtilis, 22.1 mm; in the data set on Pseudomonas aeruginosa, 25.6 mm; in the data set on Staphylococcus aureus it was 28.4 mm; in the data set with Escherichia coli it was 22.5 mm.
The like results for `O=P(OCc1ccccc1)(OCc1ccccc1)[Se]c1ccccc1` were, in that order, 25.9 mm, 23.4 mm, 24.3 mm, 20.3 mm and 27.3 mm.
On to `CC(C)OP(=O)(OC(C)C)[Se]c1ccccc1`, for which the Activity result with Cicer arietinum [1], with Pisum sativum [2], in the data set with Vigna mungo, in the data set on Pisum sativum [3] and in the data set on Cicer arietinum [4] was “Non-toxic” each time. Also, the zone of inhibition at 100 µg/mL amounted to 38.6 mm in the data set with Candida albicans; 33.1 mm in the data set on Bacillus subtilis; 33.4 mm with Pseudomonas aeruginosa; 30.5 mm in the data set on Staphylococcus aureus; 35.1 mm in the data set on Escherichia coli.
As to `CCOP(=O)(OCC)Sc1ccccc1`, the Activity result in the data set with Cicer arietinum [1], with Pisum sativum [2], in the data set on Vigna mungo, in the data set with Pisum sativum [3] and in the data set on Cicer arietinum [4] was “Non-toxic” in each case. Moreover, the zone of inhibition at 100 µg/mL in the data set with Candida albicans was 26.4 mm; in the data set on Bacillus subtilis, 20.6 mm; in the data set on Pseudomonas aeruginosa, 23.6 mm; with Staphylococcus aureus it was 22.5 mm; with Escherichia coli, 21 mm.
For the compound `O=P(OCc1ccccc1)(OCc1ccccc1)Sc1ccccc1`, the zone of inhibition at 100 µg/mL with Candida albicans amounted to 28.1 mm; in the data set on Bacillus subtilis, 19.8 mm; in the data set on Pseudomonas aeruginosa, 25.4 mm; with Staphylococcus aureus it was 25.1 mm; in the data set with Escherichia coli, 22.9 mm.
For the compound `O=C(N[C@H](CO)[C@H](O)c1ccc([N+](=O)[O-])cc1)C(Cl)Cl` [CHLORAMPHENICOL], the zone of inhibition at 100 µg/mL in the data set with Bacillus subtilis came to 33.4 mm; in the data set with Pseudomonas aeruginosa, 33.6 mm; in the data set with Staphylococcus aureus, 30.9 mm; in the data set on Escherichia coli, 35 mm.
